Converted amounts (≈) assume the structure as drawn.
Assays:
CpPI(4)K = target: T1, CpPI(4)K (Cryptosporidium parvum, UniProt Q5CVD3); experiment: PI; type: biochemical, C. parvum
T1 sequence (Q5CVD3 1-1114): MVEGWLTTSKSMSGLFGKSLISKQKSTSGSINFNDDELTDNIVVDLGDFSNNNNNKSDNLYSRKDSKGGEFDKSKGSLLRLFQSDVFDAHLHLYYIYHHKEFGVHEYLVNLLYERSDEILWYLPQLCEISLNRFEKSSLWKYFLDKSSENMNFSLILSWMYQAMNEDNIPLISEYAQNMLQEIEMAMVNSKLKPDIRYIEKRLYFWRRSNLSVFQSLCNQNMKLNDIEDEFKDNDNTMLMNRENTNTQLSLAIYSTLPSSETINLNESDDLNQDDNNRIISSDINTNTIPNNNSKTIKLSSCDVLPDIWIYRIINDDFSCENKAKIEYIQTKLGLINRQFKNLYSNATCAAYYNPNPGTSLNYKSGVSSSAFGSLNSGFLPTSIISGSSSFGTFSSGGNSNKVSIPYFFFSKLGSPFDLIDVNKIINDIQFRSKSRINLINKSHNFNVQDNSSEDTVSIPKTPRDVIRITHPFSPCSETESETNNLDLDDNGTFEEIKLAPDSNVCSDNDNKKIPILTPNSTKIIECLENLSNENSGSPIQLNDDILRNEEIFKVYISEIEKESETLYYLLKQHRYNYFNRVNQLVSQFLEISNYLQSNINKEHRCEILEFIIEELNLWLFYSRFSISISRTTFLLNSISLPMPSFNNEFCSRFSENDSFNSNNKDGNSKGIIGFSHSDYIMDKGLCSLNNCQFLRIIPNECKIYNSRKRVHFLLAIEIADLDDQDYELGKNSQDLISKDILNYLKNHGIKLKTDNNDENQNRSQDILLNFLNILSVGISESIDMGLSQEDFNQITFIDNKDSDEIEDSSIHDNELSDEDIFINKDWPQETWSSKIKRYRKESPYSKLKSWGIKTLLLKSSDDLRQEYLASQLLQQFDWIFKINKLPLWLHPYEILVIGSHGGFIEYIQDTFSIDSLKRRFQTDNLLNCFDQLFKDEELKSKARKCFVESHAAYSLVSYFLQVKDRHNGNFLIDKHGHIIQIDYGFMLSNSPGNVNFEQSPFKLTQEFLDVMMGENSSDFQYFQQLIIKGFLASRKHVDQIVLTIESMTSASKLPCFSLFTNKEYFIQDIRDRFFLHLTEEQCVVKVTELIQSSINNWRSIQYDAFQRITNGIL
How it was run: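 Enzyme was pre-incubated with compound for 5 min at room temperature. The reaction was started with substrate mix at twice final strength (PI, ATP, Tris-HCl pH 7.5, DTT, 0.05% Triton X-100, MnCl2) and run 50 min at room temperature. ADP was measured by ADP-Glo luminescence. IC50s came from in-plate duplicate 10-point 3-fold dilutions, with DMSO and reference-inhibitor controls. The C. parvum enzymes (wild type and mutants) were full-length proteins expressed from baculovirus in Sf21 cells.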

HsPI(4)K = HsPI(4)K (Homo sapiens, UniProt Q9UBF8); experiment: PI; type: biochemical; conditions: HsPI(4)K IC50, 3 μM ATP
Chain of HsPI(4)K (Q9UBF8 523-816 limits assumed): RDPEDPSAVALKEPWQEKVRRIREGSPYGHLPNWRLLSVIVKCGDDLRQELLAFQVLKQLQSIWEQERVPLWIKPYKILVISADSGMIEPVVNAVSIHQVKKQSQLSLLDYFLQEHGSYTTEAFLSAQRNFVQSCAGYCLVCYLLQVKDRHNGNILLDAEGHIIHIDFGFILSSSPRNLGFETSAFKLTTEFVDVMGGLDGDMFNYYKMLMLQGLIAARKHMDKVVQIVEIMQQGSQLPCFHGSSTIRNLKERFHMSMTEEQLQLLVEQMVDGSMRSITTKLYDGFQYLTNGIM

Cytotoxicity assay = type: cell-based, human; conditions: human, HepG2 cells (ATCC CRL-10741), HepG2 CC50, 96 h
[1] = 2 weeks GLP rat toxicology study with toxicokinetics; type: in vivo; conditions: both, Wistar, plasma, po, 1000 mg/kg/day, EDI048 1000 mg/kg/day; for AUC(0-t): AUC0-8, rat
How it was run: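 Male and female Wistar rats were about 7–8 weeks old at receipt and 9–10 weeks old at the start of dosing. They were dosed for 2 weeks at 50, 250 and 1000 mg/kg/day, with toxicokinetic plasma sampling.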

[2] = 2 weeks GLP dog toxicology study with toxicokinetics; type: in vivo; conditions: both, beagle, dog, plasma, po, 1000 mg/kg/day, EDI048 1000 mg/kg/day; for AUC(0-t): AUC0-8, dog
[3] = High-throughput equilibrium solubility; type: physicochemical; conditions: thermodynamic from solid
How it was run: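 Equilibrium solubility was measured by a miniaturized shake-flask method with HPLC quantification.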

P-glycoprotein (MDR1) = experiment: MDCK MDR1 permeability and efflux; type: in vitro ADME; conditions: dog
[4] = Hepatocytes metabolic stability; type: in vitro ADME; conditions: mouse; for half-life: hepatocytes
How it was run: (§1)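 Test compound was incubated with liver microsomes or hepatocytes of each species, and parent depletion was quantified by LC-MS/MS. From this, in vitro half-life and intrinsic clearance were derived, along with predicted metabolic clearance and hepatic extraction ratio.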

[5] = Stability in intestinal S9 fraction; type: in vitro ADME; conditions: mouse
How it was run: (§2)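 Test compound added to intestinal S9 fraction of each species to start the reaction. Incubated in a shaking water bath at 37 °C, with samples taken at sequential timepoints. Samples quenched with ice-cold acetonitrile and analysed by LC-MS/MS. Half-life calculated from the rate of parent compound depletion.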

[6] = Stability in intestinal S9 fraction; type: in vitro ADME; conditions: human
How it was run: as §2

Plasma stability [7] = type: in vitro ADME; conditions: mouse
How it was run: (§3)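 Test compound was added to plasma and incubated at 37 °C in a shaking water bath, with samples taken at sequential timepoints. Samples were quenched with ice-cold acetonitrile and analysed by LC-MS/MS, and half-life was calculated from the depletion rate.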

Plasma stability [8] = type: in vitro ADME; conditions: human
How it was run: as §3

[9] = Hepatocytes metabolic stability; type: in vitro ADME; conditions: human
How it was run: as §1

[10] = In vivo pharmacokinetic analysis; set-up: species or system mouse; conditions: male, C57BL/6, mouse, plasma
How it was run: (§4)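 Animals were male C57BL/6 mice (8–10 weeks), Wistar rats (8–10 weeks) and beagle dogs (12–14 weeks). Each received oral and i.v. doses, with plasma sampling for PK parameters.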

[11] = In vivo pharmacokinetic analysis; conditions: male, Beagle, dog, plasma
How it was run: as §4

C. parvum = experiment: Mouse efficacy study; type: in vivo, C57BL/6 IFN-γ-knockout mice; conditions: oral 10 mg kg^−1, 5 days; nitazoxanide 100 mg kg^−1
[12] = Systemic exposure in the mouse efficacy studies; type: in vivo; conditions: mouse efficacy study, 10 mg kg^−1 oral

SMILES | IC50 (CpPI(4)K; CpPI(4)K IC50, 3 μM ATP) | IC50 (HsPI(4)K) | CC50 at 96 h (Cytotoxicity assay) | AUC(0-t) ([1]; day 14) | Cmax ([1]; day 14) | Tmax ([1]; day 1) | Tmax ([1]; day 14) | AUC(0-t) ([2]; day 1) | solubility ([3]; FaSSIF) | solubility ([3]; pH 6.8, aqueous buffer) | Papp A→B (P-glycoprotein (MDR1); MDCK-MDR1) | Papp B→A (P-glycoprotein (MDR1); MDCK-MDR1) | efflux ratio (P-glycoprotein (MDR1); MDCK-MDR1) | Hepatocytes ER [4] | half-life [4] | half-life [5] | half-life [6] | half-life (Plasma stability [7]) | half-life (Plasma stability [8]) | efficacy in the mouse model (C. parvum) | other results
COC(=O)c1cc(N(C)C(=O)c2ccn3ncc(-c4ccc(C(=O)O)cc4)c3c2)ccc1Cl [Compound 7, 4-(5-((4-chloro-3-(methoxycarbonyl)phenyl)(methyl)carbamoyl)pyrazolo[1,5-a]pyridin-3-yl)benzoic acid] | 76 nM | 11300 nM | > 100000 nM | 0.221 ng·h/mL | 0.046 ng/mL | 3 h | 1 h | 642 ng·h/mL | – | – | – | – | – | – | – | – | – | – | – | – | AUC(0-t) ([2]; day 14): 1180 ng·h/mL; Cmax ([2]; day 14): 224 ng/mL; Tmax ([2]; day 1): 1.6 h; Tmax ([2]; day 14): 2.2 h
COC(=O)c1cc(Cl)ccc1N(C)C(=O)c1ccn2ncc(-c3ccc(C(N)=O)cc3)c2c1 [Compound 5, methyl 2-(3-(4-carbamoylphenyl)-N-methylpyrazolo[1,5-a]pyridine-5-carboxamido)-5-chlorobenzoate] | 5 ± 2 nM | 203 ± 47 nM | > 100000 nM | – | – | – | – | – | 147 µM (≈ 68 µg/mL) | 110 µM (≈ 50.9 µg/mL) | 2.55 ×10⁻⁶ cm/s | 15.7 ×10⁻⁶ cm/s | 6.15 | 91% | 0.0667 h | 1 h | 1.77 h | > 2 h | > 2 h | – | –
CNC(=O)c1ccc(-c2cnn3ccc(C(=O)N(C)c4ccc(Cl)c(C(=O)O)c4)cc23)cc1 [Compound 6, 2-chloro-5-(N-methyl-3-(4-(methylcarbamoyl)phenyl)pyrazolo[1,5-a]pyridine-5-carboxamido)benzoic acid] | 31 ± 24 nM | 484 ± 119 nM | > 100000 nM | 1430 ng·h/mL | 242 ng/mL | 1 h | 3 h | 205 ng·h/mL | – | – | 0.56 ×10⁻⁶ cm/s | – | 1.86 | 18% | > 2.92 h | > 4 h | – | – | – | – | solubility ([3]; pH 6.8, aqueous buffer, Solubility pH 6.8, pH 6.8): > 1000 µM; Papp B→A (P-glycoprotein (MDR1); MDCK-MDR1, Permeability B–A, MDCK MDR1, basolateral to apical): 1.04 ×10⁻⁶ cm/s; Hepatocytes ER [9]: 33%; half-life ([9]; hepatocytes): > 2.92 h; AUC ([10]; iv, 1 mg/kg): 1.19 µM·h; AUC ([10]; po, 10 mg/kg): 0.092 µM·h; Cmax ([10]; po, 10 mg/kg): 33.4 nM; AUC ([11]; iv, 0.1 mg/kg): 0.0319 µM·h; AUC ([11]; po, 0.3 mg/kg): 0.0047 µM·h; Cmax ([11]; po, 0.3 mg/kg): 2 nM; AUC(0-t) ([1]; day 1): 886 ng·h/mL; AUC(0-t) ([2]; day 14): 301 ng·h/mL; Cmax ([2]; day 14): 72.8 ng/mL; Tmax ([2]; day 1): 1.2 h; Tmax ([2]; day 14): 1.15 h
CNC(=O)c1ccc(-c2cnn3ccc(C(=O)N(CC(=O)O)c4ccc(Cl)cc4)cc23)cc1 [Compound 2, N-(4-chlorophenyl)-N-(3-(4-(methylcarbamoyl)phenyl)pyrazolo[1,5-a]pyridine-5-carbonyl)glycine] | 2 nM | 135 ± 33 nM | > 100000 nM | – | – | – | – | – | 1000 µM (≈ 463 µg/mL) | 708 µM (≈ 328 µg/mL) | 0.89 ×10⁻⁶ cm/s | 1.65 ×10⁻⁶ cm/s | 1.85 | 52% | 0.597 h | > 4 h | – | > 2 h | > 2 h | not efficacious in vivo | IC50 (CpPI(4)K; CpPI(4)K IC50, running text): 2 to 7 nM
CCOC(=O)CN(C(=O)c1ccn2ncc(-c3ccc(C(=O)NC)cc3)c2c1)c1ccc(Cl)cc1 [Compound 1, ethyl N-(4-chlorophenyl)-N-(3-(4-(methylcarbamoyl)phenyl)pyrazolo[1,5-a]pyridine-5-carbonyl)glycinate] | 7 ± 2 nM | 1140 ± 296 nM | 14700 nM | – | – | – | – | – | 86 µM (≈ 42.2 µg/mL) | 31 µM (≈ 15.2 µg/mL) | 7.89 ×10⁻⁶ cm/s | 7.4 ×10⁻⁶ cm/s | 0.94 | 74% | 0.223 h | 2 h | 2 h | 0.227 h | > 2 h | highly efficacious | IC50 (CpPI(4)K; CpPI(4)K IC50, running text): 2 to 7 nM
CNC(=O)c1ccc(-c2cnn3ccc(C(=O)N(CCC(=O)OCC(=O)N(C)C)c4ccc(Cl)cc4)cc23)cc1 [Compound 3, 2-(dimethylamino)-2-oxoethyl 3-(N-(4-chlorophenyl)-3-(4-(methylcarbamoyl)phenyl)pyrazolo[1,5-a]pyridine-5-carboxamido)propanoate] | 5 nM | 1030 ± 485 nM | 38200 nM | – | – | – | – | – | 355 µM (≈ 200 µg/mL) | 11 µM (≈ 6.18 µg/mL) | – | – | – | 93% | < 0.0467 h | 0.153 h | 0.75 h | – | – | inactive in vitro and in vivo | AUC (time 0 to last timepoint) [12]: <LLOQ^f; Cmax [12]: <LLOQ^f

— PMC11522000 (Nature Microbiology, 2024)
